# Measured values pooled from the literature.
# Each line is one published result; the experiments were not run side by side.
# Target: Misshapen-like kinase 1 (MINK1, Homo sapiens, UniProt Q8N4C8)
SMILES,observed,mode,technique,concentration,endpoint,value
CC/C(=N\NC(=O)NCc1cccc(O)c1)c1ccc(O)c(C)c1O,enzyme activity,inhibitor,,0.1 µM,inhibition,-1%
CCN(CC)CCNC(=O)c1c(C)[nH]c(/C=C2\C(=O)Nc3ccc(F)cc32)c1C,enzyme activity,inhibitor,,10 µM,inhibition,94%
Nc1ncnc2occ(-c3ccc(NC(=O)Nc4cc(C(F)(F)F)ccc4F)cc3)c12,cell-free assay,inhibitor,,20 µM,remaining signal,1.5%
COc1ccc2c(c1)O[C@@H](c1ccc(OC)c(OC)c1)C[C@H]2NC(=O)C1(c2ccc3c(c2)OC(F)(F)O3)CC1,cell-free assay,,competition with immobilised ligand,1 µM,remaining binding,77%
Cc1sc(C(=O)NC2COC2)cc1-n1cc(NC(=O)Nc2c(F)cccc2Cl)cn1,enzyme activity,inhibitor,,10 µM,remaining activity,102%
COc1cc(Nc2cnc(C#N)c(O[C@H](C)CN(C)C)n2)ncc1-c1cnn(C)c1,enzyme activity,inhibitor,radiometric,1 µM,remaining activity,90%
COc1cc2ncnc(Nc3ccc(Oc4ccccc4)cc3C)c2cc1OC,enzyme activity,inhibitor,,1 µM,inhibition,7%
FC(F)(F)Oc1cccc(-c2cnc3ccc(-c4ccncc4)nn23)c1,enzyme activity,inhibitor,radiometric,5 µM,activity vs control,63%
N#CCCc1ccc2c(c1)-c1[nH]c3ccc([N+](=O)[O-])cc3c1CC(=O)N2,cell-free assay,,,0.5 µM,remaining signal,29.9%
FC(F)c1nc2ccccc2n1-c1nc(N2CCOCC2)nc(N2CCOCC2)n1,enzyme activity,inhibitor,,10 µM,remaining activity,102%
Cc1ccc(Nc2nccc(N(C)c3ccc4c(C)n(C)nc4c3)n2)cc1S(N)(=O)=O,enzyme activity,inhibitor,,0.3 µM,inhibition,23%
C[C@@H]1CN(c2cc(-c3n[nH]c4ccc(OC5(C)CC5)cc34)ncn2)C[C@H](C)O1,cell-free assay,,competition with immobilised ligand,0.1 µM,remaining binding,84%
CNC(=O)c1cc(Oc2ccc(NC(=O)Nc3ccc(Cl)c(C(F)(F)F)c3)cc2)ccn1,enzyme activity,inhibitor,,0.3 µM,inhibition,14%
Cc1nc(C2CCN(C(=O)c3ccc(OC(F)(F)F)cc3N)CC2)c2ncc(N3CCN(C)CC3)cc2n1,cell-free assay,,competition with immobilised ligand,1 µM,remaining binding,93%
O=C1Nc2ccc(Cl)cc2C1=Cc1cc(Cl)c(O)c(Cl)c1,cell-free assay,,,0.5 µM,remaining signal,22.4%
CC(C)(C)c1nc2c(s1)c1nc(N)ncc1c1ccc(NS(=O)(=O)c3c(F)cccc3F)c(F)c12,enzyme activity,inhibitor,radiometric,1 µM,remaining activity,90%
COc1cc(-c2cc(-c3ccc(N4CCNCC4)cc3)cnc2N)cc(OC)c1OC,enzyme activity,inhibitor,,1 µM,inhibition,89%
Cc1ccc(C(=O)Nc2ccc(CN3CCN(C)CC3)c(C(F)(F)F)c2)cc1C#Cc1cnc2cccnn12,enzyme activity,inhibitor,,23.5 nM,remaining activity,45%
C=CC(=O)Nc1cc(Nc2nccc(Nc3cc(Cl)c(F)cc3C(C)(C)O)n2)c(OC)cc1N1CC[C@@H](N(C)C)C1,enzyme activity,inhibitor,,1 µM,inhibition,-3%
Cn1c(=O)n(-c2ccc(C(C)(C)C#N)cc2)c2c3cc(-c4cnc5ccccc5c4)ccc3ncc21,enzyme activity,inhibitor,,10 µM,remaining activity,75%
COc1ccc(COc2ccc(Cc3cnc(N)nc3N)cc2OC)cc1,cell-free assay,,,0.5 µM,remaining signal,86.5%
CCCOc1ccc([C@@H]2[C@@H](C(=O)O)[C@H](c3ccc4c(c3)OCO4)CN2CC(=O)Nc2c(CC)cccc2CC)cc1,cell-free assay,,competition with immobilised ligand,1 µM,remaining binding,78%
Cc1cnc(NC2CCOCC2)nc1-n1cnc(C(=O)NC(CN)c2cc(F)cc(Cl)c2)c1 (stereo not shown),enzyme activity,inhibitor,radiometric,1 µM,remaining activity,103%
NS(=O)(=O)c1cc(NC(=O)Cc2ccccc2)ccc1Oc1cccc(Cl)c1,cell-free assay,,competition with immobilised ligand,1 µM,remaining binding,90%
CN(C)C1CCN(CC#Cc2nn(C3CCCC3)c3nc(NCc4ccccc4)ncc23)C1 (stereo not shown),enzyme activity,inhibitor,FRET,1 µM,inhibition,17%
CO[C@@H](C)c1c(Nc2ccc([C@H](N(C)C(=O)C3CCS(=O)(=O)CC3)C(F)(F)F)cc2)cnc2cc(Cl)nn12,cell-free assay,,competition with immobilised ligand,1 µM,remaining binding,100%
CCCOc1ccc(OC)c(F)c1C(=O)c1ccc(C(=O)N[C@@H]2CNC[C@H]2NC(=O)c2ccc3[nH]ncc3c2)cc1,enzyme activity,inhibitor,,10 µM,remaining activity,96%
N#CC1(c2ccccn2)CCN(Cc2cc(C(=O)N3CCCC3)c(=O)n3ccccc23)CC1,cell-free assay,,competition with immobilised ligand,1 µM,remaining binding,89%
Cc1ccc(C(=O)NCc2ccsc2)cc1C#Cc1cn(C(C)C)c2ncnc(N)c12,enzyme activity,inhibitor,,1 µM,activity vs control,84%
CCS(=O)(=O)c1cc2cc(C[C@@](O)(CC(C)(C)c3ccc(F)cc3C(N)=O)C(F)(F)F)[nH]c2cn1,cell-free assay,,competition with immobilised ligand,1 µM,remaining binding,79%
CN1CC(Oc2cnc(C#N)cc2-c2ccn3nc(NC(=O)C4CC4)cc3c2)C1,enzyme activity,inhibitor,,1 µM,inhibition,13%
